Results: ChEMBL document CHEMBL1134527, “Discovery of novel mesangial cell proliferation inhibitors using a three-dimensional database searching method” (2001)

Columns and labels:
Format in all cases: functional
[1] = Compound was tested for the in vitro MC proliferation Inhibitory activity at a dose of 10 uM against normal human mesangial cells
Method in brief: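 Normal human glomerular mesangial cells kept in MCDB131 with amphotericin B, gentamycin and 5% FBS. Seeded 2 × 10⁴ cells/well, grown 3 days, serum-starved 4 days. Then given compound in DMEM + 2% FBS for 18 h with 1 μCi/mL [³H]thymidine. TCA-insoluble counts read by scintillation, four wells per concentration. Inhibition % = (control − sample)/(control − blank), where blank is DMEM alone.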

[2] = system: RPTEC; experiment: Compound was evaluated for the renal proximal tubular epithelial cell (RPTEC) proliferation assay using RPTEC's at a dose of 10 uM; settings: Homo sapiens
Method in brief: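 Human renal proximal tubular epithelial cells, run by the same [³H]thymidine method as the mesangial assay. Compound added in DMEM + 2% FBS for 18 h after serum-free pre-incubation. DNA synthesis taken as TCA-insoluble counts, four wells per concentration. Inhibition % = (control − sample)/(control − blank), where blank is DMEM alone.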

[3] = system: RPTEC; experiment: Compound was evaluated for the renal proximal tubular epithelial cell ( RPTEC) proliferation assay using RPTEC''s at a dose of 1 uM; settings: Homo sapiens
Method in brief: (§1)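 Human renal proximal tubular epithelial cells handled as in the mesangial assay: plated 2 × 10⁴ cells/well for 3 days, serum-starved 4 days. Then 18 h in DMEM + 2% FBS with compound and 1 μCi/mL [³H]thymidine. TCA-precipitable counts measured; four wells per concentration. % inhibition = (control − sample)/(control − blank).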

[4] = system: RPTEC; experiment: Compound was evaluated for the renal proximal tubular epithelial cell (RPTEC) proliferation assay using RPTEC''s at a dose of 0.1 uM; settings: Homo sapiens; method in brief: as §1
[5] = Compound was tested for the in vitro MC proliferation Inhibitory activity at a dose of 0.1 uM against normal human mesangial cells
Method in brief: (§2)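 Normal human glomerular mesangial cells grown in MCDB131 with 5% FBS, amphotericin B and gentamycin. Plated at 2 × 10⁴ cells/well for 3 days, then serum-free 4 days. Exposed to compound in DMEM + 2% FBS for 18 h with 1 μCi/mL [³H]thymidine. TCA-insoluble counts read; four wells per concentration. Inhibition % = (control − sample)/(control − DMEM blank).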

[6] = Compound was tested for the in vitro MC proliferation Inhibitory activity at a dose of 1 uM against normal human mesangial cells; method in brief: as §2

SMILES | inhibition at 10 µM [1] | inhibition at 10 µM [2] | inhibition at 1 µM [3] | inhibition at 0.1 µM [4] | inhibition at 0.1 µM [5] | inhibition at 1 µM [6]
CCOP(=O)(Cc1ccc(C(=O)Nc2ccc(Br)cc2C#N)cc1)OCC [IBROLIPIM] | 56% | 77% | – | – | – | –
CO/C(O)=C(/C=N/c1ccc(Oc2ccccc2OC(C)C)nc1)NC(=O)c1ccccc1 | 82% | 8% | 12% | 2% | 68% | 73%
CCOC(=O)c1cc(NC(=O)NC(=O)c2c(Cl)cccc2Cl)ccc1Oc1cncc(Cl)c1 | 112% | 96% | 32% | -1% | 90% | 105%
CCOP(=O)(Cc1ccc(C(=O)Nc2ccccn2)cc1)OCC | 68% | 60% | 32% | 23% | 62% | 65%
Cc1c(Cc2c(Cl)cccc2Cl)c(=O)oc2cc(OCC(=O)OCC(=O)c3ccc(Cl)cc3)ccc12 | 80% | 21% | 6% | 16% | 72% | 74%
CCOP(=O)(Cc1ccc(C(=O)Nc2cc(-c3ccc(Cl)cc3)no2)cc1)OCC | 94% | 99% | 88% | 30% | 69% | 91%
Cc1c(Cc2c(Cl)cccc2Cl)c(=O)oc2cc(OCC(=O)OCC(=O)c3ccccc3)ccc12 | 66% | 31% | 24% | 35% | 49% | 60%
CCOP(=O)(Cc1ccc(C(=O)Nc2nc3c(OC)cc(OC)cc3s2)cc1)OCC | 108% | 103% | 39% | 33% | 59% | 59%
CCOP(=O)(Cc1ccc(C(=O)Nc2nc(-c3ccccc3)ns2)cc1)OCC | 108% | 96% | 61% | 33% | 62% | 85%
